# Screens deposited in PubChem by several laboratories.
# A selection: hits, their analogues and other compounds. The true share with any hit is near 3.8%.
# MrgX1 agonist: human MrgX1 receptor agonism, primary screen. Q96LB2. MrgX1-HEK293 cells, Fluo-4 calcium fluorescence, agonist mode; stronger effect = higher value. B-score at 10 µM. 310,000 compounds, 0.44% hits. AID 588627;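 active = calcium response B-score plate-corrected fluorescence ratio at least 3 library SD, with starting fluorescence B-score inside 5 SD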
# Target sequence (Q96LB2 whole entry, looked up): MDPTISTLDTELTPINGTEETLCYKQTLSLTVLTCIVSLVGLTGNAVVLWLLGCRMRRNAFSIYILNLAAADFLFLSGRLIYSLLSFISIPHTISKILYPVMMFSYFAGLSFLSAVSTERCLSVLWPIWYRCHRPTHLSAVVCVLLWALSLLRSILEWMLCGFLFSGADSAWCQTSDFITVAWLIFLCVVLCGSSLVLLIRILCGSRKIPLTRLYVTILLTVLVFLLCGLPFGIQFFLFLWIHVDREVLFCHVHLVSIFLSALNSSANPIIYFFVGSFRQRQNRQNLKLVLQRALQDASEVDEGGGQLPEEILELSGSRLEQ
#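 Material: HEK293 cells stably expressing human MrgX1 receptor | Quantity: 15,000 cells per well | Times: Cells plated overnight, dye loaded 0.5 h 37 °C, 0.5 h room temperature | Measured by: Kinetic Fluo-4 NW fluorescence of intracellular calcium | Control set: Positive and negative controls per plate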
# Hep lipid drop: hepatic lipid droplet formation modulation; AML12 mouse hepatocytes, oleate lipid droplets, BODIPY imaging; inhibition, % at 6.5 µM; 240,000 compounds, 0.4% hits; AID 1656;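 active = lipid droplet intensity inhibited by at least 50%, with more than 500 cells counted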
#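 Assay system: AML12 mouse liver cells | Compound dosing: One dose, 6.5 µM compound | Read-out basis: Droplet intensity reduction, % inhibition | Measured by: Fluorescence imaging, 20x objective, two fields per well | Schedule: Overnight treatment with compound plus oleate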
# MrgX1 antag: human MrgX1 receptor antagonism, primary screen | B-score at 10 µM | MRGX1-HEK293 calcium flux, Fluo-4, BAM8-22 antagonism; stronger effect = lower value | Q96LB2 | 310,000 compounds, 1.3% hits;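 active = calcium-response B-score plate-corrected more than 3 library SD below zero, starting fluorescence within 5 deviations, no agonist response on first addition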;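 note: peak minus trough fluorescence over baseline after final BAM8-22 challenge near maximal dose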
# MrgX1 PAM: human MrgX1 positive allosteric modulation, primary screen | Q96LB2 | MrgX1-HEK293, Fluo-4 calcium flux, FDSS; stronger effect = higher value | B-score at 10 µM | 310,000 compounds, 0.63% hits | AID 588675;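 active = plate-corrected calcium response at least 3 library SD above typical, normal starting fluorescence, not activating the receptor alone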;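 note: compound read alongside a low EC10 to EC30 dose of BAM8-22 agonist; peak minus trough fluorescence over baseline measured at the second addition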
# RGS4 pot: RGS4 potentiation or activation; HEK293 M3R/inducible RGS4, carbachol calcium flux Fluo4; stronger effect = lower value; B-score at 10 µM; 310,000 compounds, 0.92% hits;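 active = B-score of the integrated calcium signal more than 4 SD below the library mean, with starting fluorescence not abnormally high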;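 note: negative B-score means reduced calcium response which marks RGS4 activation or potentiation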
#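 Assay system: HEK293 FlpIn-TREx cells, stable M3R, doxycycline-inducible RGS4 / Probe or stimulus: carbachol, ECmax concentration / Times: overnight RGS4 induction, 30 min dye load 37 °C, 20 min compound RT / Signal: kinetic calcium fluorescence imaging with Fluo4-AM dye, 2 µM / Measure: Agonist-evoked peak-minus-minimum fluorescence over baseline, integrated ratio, B score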
# RGS4 inh: human RGS4 inhibition; P49798; HEK293 M3R/RGS4 inducible, Fluo-4 calcium flux; stronger effect = higher value; triggered by carbachol at its EC20; B-score at 10 µM; 310,000 compounds, 0.45% hits; AID 463165;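 active = B-score, a plate-corrected calcium signal, over three deviations above library mean, with baseline fluorescence within five deviations of library mean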;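 note: RGS4 expression induced by doxycycline in cells with stable M3 receptor; B-score is computed from the integrated fluorescence ratio over baseline after carbachol; higher B-score means a larger calcium signal and so more RGS4 inhibition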
# Target sequence (P49798 whole entry, looked up): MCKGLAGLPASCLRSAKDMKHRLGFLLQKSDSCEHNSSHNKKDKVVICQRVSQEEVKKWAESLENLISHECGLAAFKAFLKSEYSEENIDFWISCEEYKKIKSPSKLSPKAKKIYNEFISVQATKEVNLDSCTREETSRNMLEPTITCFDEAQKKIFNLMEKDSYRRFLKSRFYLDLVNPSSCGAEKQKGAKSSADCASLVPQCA
# MrgX1 antag conf: reconfirmed antagonist of human MrgX1 receptor signaling; shares compounds with MrgX1 antag; 2,300 compounds, 19% hits; MrgX1-HEK293, BAM8-22 calcium flux, Fluo-4; stronger effect = lower value; remaining BAM8-22 calcium response % of control (stronger effect = lower value), % at 10 µM;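 active = remaining agonist calcium response no higher than 100% minus 3 SD of agonist-only control wells, with starting fluorescence near control levels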;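 note: agonist BAM8-22 given at a near maximal EC90 to ECmax level; peak minus minimum fluorescence divided by baseline after agonist addition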
# HEK293 Ca flux: MrgX1 antagonist counter-screen hit in parental HEK293 cells. shares compounds with MrgX1 antag. Fluo-4 calcium fluorescence, FDSS. fluorescence ratio F(max-min)/F0 at 10 µM. 4,000 compounds, 2% hits. AID 624111;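 active = duplicate-averaged calcium fluorescence ratio at least three times the standard deviation of buffer wells, a nonspecific response in parental cells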
# HEK293 Ca counter: MrgX1 allosteric activator counter-screen hit in parental HEK293 cells; parental HEK293 calcium flux, Fluo-4 fluorescence ratio; stronger effect = higher value; fluorescence ratio F(max-min)/F0 at 10 µM; shares compounds with MrgX1 antag; 4,000 compounds, 0.4% hits;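 active = calcium fluorescence ratio, averaged over duplicates, at least 3 SD of the buffer-well ratio, meaning a nonspecific response in receptor-free cells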;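 note: untransfected parental HEK293 lacking MrgX1 used as counterscreen for MrgX1 allosteric activators; fluorescence change taken during the second addition on a kinetic imager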
# HEK293 Ca cntr2: MrgX1 activator counter-screen hit in parental HEK293 cells | shares compounds with MrgX1 antag | Fluo-4 calcium fluorescence (FDSS); stronger effect = higher value | fluorescence ratio F(max-min)/F0 at 10 µM | 4,000 compounds, 8.7% hits;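 active = calcium fluorescence ratio at least three times the spread of buffer wells, meaning a non-specific response in parental cells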
# Hits are given with their value; – = inactive; ? = inconclusive; · = no result shown.
SMILES,MrgX1 agonist,Hep lipid drop,MrgX1 antag,MrgX1 PAM,RGS4 pot,RGS4 inh,MrgX1 antag conf,HEK293 Ca flux,HEK293 Ca counter,HEK293 Ca cntr2
O=C(Nc1ccccc1F)N1CCc2ccccc2C1,–,–,–,–,–,–,·,·,·,·
Cc1onc(-c2ccccc2Cl)c1NC(=O)NCc1cccs1,–,–,–,–,–,–,·,·,·,·
O=C(NCCCN1CCCC1)c1cc2c(Cl)nc3ccccc3c2s1,–,–,-7.65,–,–,–,–,–,–,–
O=C(c1ccc(NC2=NC3CS(=O)(=O)CC3S2)cc1)N(CCO)Cc1ccccc1 (stereo not drawn),–,–,–,–,–,–,·,·,·,·
CCOC(=O)C1=C(O)CSC1=Nc1ccc(C)cc1,–,–,-5.7,–,–,–,–,–,–,–
COC(=O)Oc1cncc(C(=O)O)c1,–,·,-5.15,–,–,–,–,–,–,–
Cn1cnc2c(NCc3ccco3)ncnc21,–,–,–,–,–,–,·,·,·,·
Cc1ccccc1NC(=O)C1C2/C=C\CCCCC21 (stereo not drawn),–,–,-4.5,–,–,–,–,–,–,–
COc1cccc(CN2CCN(Cc3ccc(O)cc3)CC2CCO)c1 (stereo not drawn),–,–,–,–,–,–,·,·,·,·
Cc1nc2ccccc2c2oc(C(=O)N3CCN(C(=O)c4ccco4)CC3)cc12,–,–,–,–,–,–,·,·,·,·
O=C(CSc1nc2ccccc2c(=O)n1-c1ccccc1)c1c[nH]c2ccccc12,–,–,-5.97,–,–,–,–,–,–,–
COc1cc(NC(=O)c2ccc(S(=O)(=O)N(C)C)cc2)cc(OC)c1OC,–,·,-5.3,–,–,–,–,–,–,–
Cc1cc(C)cc(NC(=O)CSc2nc3[nH]ncc3c(=O)[nH]2)c1,–,?,-9.07,–,–,–,–,–,–,–
COc1ccccc1NC(=O)NCCN1C(=O)C2C3C=CC(C3)C2C1=O (stereo not drawn),–,·,-7.6,–,–,–,–,–,–,–
S=C1NCN(Cc2cccnc2)CN1c1cccc2ccccc12,–,–,–,–,–,–,·,·,·,·
O=c1[nH]c(=S)[nH]c2c1C(c1ccc(Br)cc1)c1c([nH]c(=S)[nH]c1=O)O2,–,–,–,–,–,–,·,·,·,·
C/C(=N\NC(=O)c1cccc([N+](=O)[O-])c1)c1ccncc1,–,–,–,–,–,–,·,·,·,·
COc1ccc2cc(C3CC(c4ccco4)=NN3S(=O)(=O)c3ccccc3)c(Cl)nc2c1 (stereo not drawn),–,–,–,–,–,–,·,·,·,·
Cc1c(C)c2c(OCC(=O)Nc3ccc(CCO)cc3)cc3c(c2oc1=O)CCC(C)(C)O3,–,–,-6.2,–,–,–,–,–,–,–
Cc1ccc(C)c(S(=O)(=O)N2CCN(C(=O)Cc3ccccc3)CC2)c1,–,·,–,–,–,–,·,·,·,·
CCc1ccc(N2CC(C(=O)Nc3nccs3)CC2=O)cc1 (stereo not drawn),–,·,-5,–,–,–,–,–,–,–
CCOC(=O)C1CCCN(S(=O)(=O)c2nc3nc(C)cc(C)n3n2)C1 (stereo not drawn),–,–,-5.8,–,–,–,–,–,–,–
Cc1cc(Oc2ccccc2)nc(-c2ccccc2)n1,–,·,-4.5,–,–,–,–,–,–,–
